For one test, the system named is Penicillium chrysogenum. Kind of test: Antifungal activity against Penicillium chrysogenum MTCC 160 after 24 to 48 hrs by agar diffusion method. The following applies: for MIC: Penicillium chrysogenum, MTCC 160. Type of test: functional. The essentials:
(§1)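 Fungi grown on potato dextrose agar slants at 27 ± 0.2 °C for 24–48 h until sporulation. Spores suspended in sterile water with 1% Tween-80 and counted by haemocytometer (10⁶ CFU/mL). 0.1 mL spread on 2% agar PDA plates and held at 27 °C for 12 h. Wells then received 0.1 mL of compound at graded concentrations for MIC. Plates refrigerated 20 min for diffusion, then incubated at 27 ± 0.2 °C for […]. Zone read in mm. 1% DMSO used as control.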
In general terms: Agar diffusion results depend on both activity and mobility in agar.

For the next test, the system named is Candida albicans. Briefly: Antifungal activity against Candida albicans MTCC 183 after 24 to 48 hrs by agar diffusion method. Format: functional. As to conditions: for MIC: Candida albicans, MTCC 183. The gist of the method: as §1
The subject of a further test is Escherichia coli. Briefly: Antibacterial activity against Escherichia coli MTCC 2939 after 24 hrs by agar diffusion method. Type of test: functional. The following applies: for MIC: Escherichia coli, MTCC 2939, 24 h. The gist of the method:
(§2)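 Agar well diffusion following NCCLS. Bacteria kept on nutrient agar slants at 37 ± 0.5 °C for 24 h. Nutrient agar plates seeded with 0.1 mL of culture suspension in 0.85% sterile saline (10⁵ CFU/mL). Plates incubated at 37 ± 0.5 °C for 24 h. Zone of inhibition recorded in mm, and MIC noted. 1% DMSO used as control.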

In the next test the test system is Salmonella enterica. Briefly: Antibacterial activity against Salmonella typhi MTCC 98 after 24 hrs by agar diffusion method. Type of test: functional, Salmonella enterica subsp. enterica serovar Typhi. The following applies: for MIC: Salmonella enterica, MTCC 98, 24 h. The essentials:
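NCCLS agar diffusion. Strain kept on nutrient agar slant at 37 ± 0.5 °C for 24 h. Nutrient agar plates seeded with 0.1 mL of a 10⁵ CFU/mL suspension in sterile 0.85% saline. Plates incubated at 37 ± 0.5 °C for 24 h. Read-out: zone of inhibition (mm) and MIC.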

The subject of the next test is Staphylococcus aureus. Kind of test: Antibacterial activity against Staphylococcus aureus MTCC 96 after 24 hrs by agar diffusion method. Format: functional. The following applies: for MIC: Staphylococcus aureus, MTCC 96, 24 h. The gist of the method: as §2
Another test deals with Aspergillus niger. Kind of test: Antifungal activity against Aspergillus niger MTCC 281 after 24 to 48 hrs by agar diffusion method. As to conditions: for MIC: Aspergillus niger, MTCC 281. Format: functional. The gist of the method:
as §1

The test system of the next test is Trichoderma viride. Briefly: Antifungal activity against Trichoderma viride MTCC 167 after 24 to 48 hrs by agar diffusion method. As to conditions: for MIC: Trichoderma viride, MTCC 167. Format: functional. The gist of the method:
as §1

A further test concerns Fusarium verticillioides. Briefly: Antifungal activity against Fusarium moniliforme MTCC 156 after 24 to 48 hrs by agar diffusion method. The following applies: for MIC: Fusarium verticillioides, MTCC 156. Type of test: functional. The essentials: as §1
A further test deals with Bacillus subtilis. Briefly: Antibacterial activity against Bacillus subtilis MTCC 441 after 24 hrs by agar diffusion method. The following applies: for MIC: Bacillus subtilis, MTCC 441, 24 h. Type of test: functional. The essentials: as §2

Converted amounts (≈) assume the structure as drawn.

In general, MIC refers to the lowest concentration that inhibits growth of the organism. Low readings indicate a more susceptible organism, high ones a less susceptible organism. For the molecule `CCCCc1nc(Cl)c(C2CC(c3ccc(N)cc3)=NN2c2nc(-c3ccc(Cl)cc3)cs2)[nH]1` (stereo not given), the “inhibition zone (IZ)” value in the test with Penicillium chrysogenum was 10 mm; with Escherichia coli it was 12 mm; in the test on Staphylococcus aureus, 10 mm; in the test with Aspergillus niger, 14 mm; in the test with Trichoderma viride, 12 mm; in the test on Bacillus subtilis, 8 mm. In addition, the MIC was 50 µg/mL (≈ 97.8 µM) with Penicillium chrysogenum; > 100 µg/mL against Candida albicans; 50 µg/mL (≈ 97.8 µM) with Escherichia coli; > 100 µg/mL in the test on Salmonella enterica; 50 µg/mL (≈ 97.8 µM) in the test on Staphylococcus aureus; 25 µg/mL (≈ 48.9 µM) against Aspergillus niger. Also, the MIC in the test on Trichoderma viride is 50 µg/mL (≈ 97.8 µM); in the test on Fusarium verticillioides, > 100 µg/mL; in the test with Bacillus subtilis, 50 µg/mL (≈ 97.8 µM).
Turning to `CCCCc1nc(Cl)c(C2CC(c3cc(Cl)cc(Br)c3O)=NN2c2nc(-c3ccc(Cl)cc3)cs2)[nH]1` (stereo not given), the “inhibition zone (IZ)” value worked out at 16 mm in the test on Penicillium chrysogenum; 16 mm in the test on Candida albicans; 21 mm with Escherichia coli; 18 mm in the test on Salmonella enterica; 16 mm in the test on Staphylococcus aureus; 18 mm with Aspergillus niger. Moreover, the “inhibition zone (IZ)” value with Trichoderma viride was found to be 15 mm; in the test with Fusarium verticillioides it was 10 mm; with Bacillus subtilis it was 15 mm. Further, the MIC against Penicillium chrysogenum, against Candida albicans, against Escherichia coli, with Salmonella enterica, against Staphylococcus aureus and in the test on Aspergillus niger was 25 µg/mL (≈ 39.9 µM) throughout. The MIC against Trichoderma viride came out at 25 µg/mL (≈ 39.9 µM); in the test with Fusarium verticillioides, 50 µg/mL (≈ 79.9 µM); against Bacillus subtilis, 25 µg/mL (≈ 39.9 µM).
For `CCCCc1nc(Cl)c(C2CC(c3cc(C)cc(Br)c3O)=NN2c2nc(-c3ccc(Cl)cc3)cs2)[nH]1` (stereo not given), the “inhibition zone (IZ)” value with Penicillium chrysogenum is reported as 13 mm; in the test on Candida albicans, 12 mm; with Escherichia coli, 16 mm; in the test on Salmonella enterica, 12 mm; in the test on Staphylococcus aureus, 12 mm; with Aspergillus niger, 10 mm. Moreover, the “inhibition zone (IZ)” value in the test on Trichoderma viride worked out at 14 mm; with Fusarium verticillioides, 9 mm; with Bacillus subtilis it was 14 mm. For the same molecule, the MIC with Penicillium chrysogenum came to 50 µg/mL (≈ 82.6 µM); in the test with Candida albicans, 25 µg/mL (≈ 41.3 µM); with Escherichia coli, 25 µg/mL (≈ 41.3 µM); against Salmonella enterica, 50 µg/mL (≈ 82.6 µM); in the test with Staphylococcus aureus it was 50 µg/mL (≈ 82.6 µM); in the test with Aspergillus niger, 50 µg/mL (≈ 82.6 µM). The values for the MIC with Trichoderma viride, in the test with Fusarium verticillioides and with Bacillus subtilis were 25 µg/mL (≈ 41.3 µM), 50 µg/mL (≈ 82.6 µM) and 50 µg/mL (≈ 82.6 µM), respectively.
Turning to `CCCCc1nc(Cl)c(C2CC(c3cc(Cl)c(C)c(I)c3O)=NN2c2nc(-c3ccc(Cl)cc3)cs2)[nH]1` (stereo not given), the “inhibition zone (IZ)” value with Penicillium chrysogenum worked out at 15 mm; in the test on Candida albicans, 13 mm; in the test on Escherichia coli it was 18 mm; in the test with Salmonella enterica, 16 mm; with Staphylococcus aureus it was 14 mm; in the test on Aspergillus niger, 14 mm. Besides, the “inhibition zone (IZ)” value in the test on Trichoderma viride was determined as 12 mm; in the test on Fusarium verticillioides it was 14 mm; in the test with Bacillus subtilis, 19 mm. The MIC against Penicillium chrysogenum is 25 µg/mL (≈ 36.4 µM); in the test with Candida albicans, 25 µg/mL (≈ 36.4 µM); against Escherichia coli, 25 µg/mL (≈ 36.4 µM); against Salmonella enterica it was 25 µg/mL (≈ 36.4 µM); in the test with Staphylococcus aureus it was 50 µg/mL (≈ 72.8 µM); against Aspergillus niger, 25 µg/mL (≈ 36.4 µM). Moreover, the MIC against Trichoderma viride, against Fusarium verticillioides and with Bacillus subtilis was 25 µg/mL (≈ 36.4 µM) in each case.
Consider `CCCCc1nc(Cl)c(C2CC(c3cc(C)ccc3O)=NN2c2nc(-c3ccc(Cl)cc3)cs2)[nH]1` (stereo not given), for which the MIC against Penicillium chrysogenum was > 100 µg/mL; against Candida albicans, 50 µg/mL (≈ 95 µM); in the test with Escherichia coli, 50 µg/mL (≈ 95 µM); against Salmonella enterica, > 100 µg/mL; against Staphylococcus aureus it was > 100 µg/mL; in the test on Aspergillus niger it was 50 µg/mL (≈ 95 µM). For the same molecule, the MIC in the test on Trichoderma viride, against Fusarium verticillioides and against Bacillus subtilis was 50 µg/mL (≈ 95 µM) each time. Moreover, the “inhibition zone (IZ)” value is reported as 10 mm in the test on Candida albicans; 11 mm with Escherichia coli; 12 mm with Aspergillus niger; 8 mm in the test with Trichoderma viride; 11 mm in the test on Fusarium verticillioides; 12 mm in the test with Bacillus subtilis.
Take `CCCCc1nc(Cl)c(C2CC(c3cc(Cl)cc(I)c3O)=NN2c2nc(-c3ccc(Cl)cc3)cs2)[nH]1` (stereo not given): the “inhibition zone (IZ)” value came out at 14 mm in the test with Penicillium chrysogenum; 15 mm in the test on Candida albicans; 20 mm in the test on Escherichia coli; 16 mm in the test with Salmonella enterica; 18 mm with Staphylococcus aureus; 15 mm in the test on Aspergillus niger. Besides, the “inhibition zone (IZ)” value with Trichoderma viride was determined as 16 mm; with Fusarium verticillioides, 12 mm; in the test on Bacillus subtilis, 21 mm. Further, the MIC against Penicillium chrysogenum, with Candida albicans, against Escherichia coli, with Salmonella enterica, against Staphylococcus aureus and in the test with Aspergillus niger was 25 µg/mL (≈ 37.2 µM) throughout. For the same molecule, the MIC in the test on Trichoderma viride, with Fusarium verticillioides and with Bacillus subtilis was 25 µg/mL (≈ 37.2 µM) each time.
Regarding `CCCCc1nc(Cl)c(C2CC(c3cc(Cl)cc(Cl)c3O)=NN2c2nc(-c3ccc(Cl)cc3)cs2)[nH]1` (stereo not given), the “inhibition zone (IZ)” value with Penicillium chrysogenum is 18 mm; with Candida albicans, 16 mm; in the test on Escherichia coli, 21 mm; in the test with Salmonella enterica, 18 mm; in the test with Staphylococcus aureus, 16 mm; with Aspergillus niger, 19 mm. In addition, the “inhibition zone (IZ)” value with Trichoderma viride was 18 mm; with Fusarium verticillioides, 15 mm; in the test with Bacillus subtilis it was 22 mm. The MIC in the test on Penicillium chrysogenum, against Candida albicans, in the test on Escherichia coli, in the test on Salmonella enterica, against Staphylococcus aureus and against Aspergillus niger was 25 µg/mL (≈ 43 µM) throughout. Moreover, the MIC against Trichoderma viride, in the test on Fusarium verticillioides and against Bacillus subtilis was 25 µg/mL (≈ 43 µM) throughout.

The values above are taken from ChEMBL document CHEMBL1156256, “Poly(ethylene glycol) (PEG-400) as an alternative reaction solvent for the synthesis of some new 1-(4-(4'-chlorophenyl)-2-thiazolyl)-3-aryl-5-(2-butyl-4-chloro-1H-imidazol-5yl)-2-pyrazolines and their in vitro antimicrobial evaluation” (2010).
